Measurements gathered from unrelated publications.
Lines come from different studies, so protocols differ.
Organism: Mycobacterium tuberculosis
Effect on: microbial growth

The MIC of CCc1cc(=O)c2c(O)c3ccoc3c(OC)c2o1 is reported as 512 µg/mL (resazurin; H37RV; 21 days).
Fc1cccc(CCOc2cc(-c3ccccn3)nc3ncnn23)c1 gave an MIC of over 100 µM (H37RV).
CCc1cc(=O)c2c(OCC(O)CNC(C)(C)C)c3ccoc3c(OC)c2o1 (stereo not shown) has an MIC of 32 µg/mL (resazurin; 21 days).
For NC(=S)NN=Cc1ccc(OC(=O)CN2C(=O)CSC2=O)cc1, the MIC was 2.84 µM (resazurin; H37RV).
COc1ccc(-c2oc3ccc(O)c(CN4CCCCC4)c3c2C(=O)NCc2cn(Cc3ccccc3)nn2)cc1 gave an MIC of 2 µM (CDC1551).
With CCOc1cc(C=NNC(N)=S)ccc1OC(=O)CN1C(=O)CSC1=O the MIC was 0.63 µM (resazurin; H37RV).
For CCc1nc2[nH]c(=O)n(O)c(=O)c2s1, the MIC was 46.4 µM.
Cc1ccc(-c2cc(NCCc3ccc(F)cc3)n3cnnc3n2)o1 gave an MIC of 19 µM (H37RV).
For CCc1cc(=O)c2c(OCC3CO3)c3ccoc3c(OC)c2o1 (stereo not shown), the MIC was 64 µg/mL (resazurin; 21 days).
Clc1cccc(CCOc2cc(-c3ccccn3)nc3ncnn23)c1 has an MIC of over 100 µM (H37RV).
For NNC(=O)c1ccncc1, the MIC was 0.05 µg/mL (resazurin; H37RV; 7 days).
Nc1nc2[nH]c(=O)n(O)c(=O)c2s1 gave an MIC of over 100 µM.
The MIC of CCCc1ccc(CNc2cc(-c3ccccn3)nc3nncn23)cc1 is reported as over 100 µM (H37RV; 5 days).
With CO[C@H]1/C=C/O[C@@]2(C)Oc3c(C)c(O)c4c(O)c(c(/C=N/N5CCN(C)CC5)c(O)c4c3C2=O)NC(=O)/C(C)=C\C=C\[C@H](C)[C@H](O)[C@@H](C)[C@@H](O)[C@@H](C)[C@H](OC(C)=O)[C@@H]1C the MIC was 64 µg/mL (resazurin; 21 days).
Brc1ccc(CCNc2cc(-c3ccccn3)nc3nncn23)cc1 has an MIC of 1.1 µM (H37RV).
For O=[N+]([O-])c1cn2c(n1)OC[C@@H](OCc1ccc(OC(F)(F)F)cc1)C2, the MIC was 0.31 µM (H37RV).
The MIC of COc1ccc(CCNc2cc(-c3ccccn3)nc3nncn23)cc1 is reported as 0.39 µM (H37RV).
For CO[C@H]1/C=C/O[C@@]2(C)Oc3c(C)c(O)c4c(O)c(c(/C=N/N5CCN(C)CC5)c(O)c4c3C2=O)NC(=O)/C(C)=C\C=C\[C@H](C)[C@H](O)[C@@H](C)[C@@H](O)[C@@H](C)[C@H](OC(C)=O)[C@@H]1C, the MIC was 0.06 µg/mL (H37RV).
With CCc1cc(=O)c2c(OCC(O)CNC(C)C)c3ccoc3c(OC)c2o1 (stereo not shown) the MIC was 16 µg/mL (resazurin; 21 days).
With FC(F)(F)c1ccc(CCNc2cc(-c3ccccn3)nc3nnc(C4CC4)n23)cc1 the MIC was 17 to 50 µM (H37RV; 5 days).
C#CCNC(=O)c1c(-c2ccc(OC)cc2)oc2ccc(O)c(CN3CCCCC3)c12 has an MIC of 0.8 µM (CDC1551).
For CC[C@@H](CO)NCCN[C@@H](CC)CO, the MIC was 0.5 µg/mL (resazurin; 21 days).
The MIC of Cc1ccc(CCNc2cc(-c3nccs3)nc3nncn23)cc1 is reported as 32 µM (H37RV; 5 days).
COc1cc(C=NNC(N)=S)ccc1OC(=O)CN1C(=O)CSC1=O gave an MIC of 5.23 µM (resazurin; H37RV).
[H]/N=C(/N)N[C@H]1[C@H](O)[C@@H](O)[C@H](O[C@@H]2O[C@@H](C)[C@](O)(C=O)[C@H]2O[C@@H]2O[C@@H](CO)[C@H](O)[C@@H](O)[C@@H]2NC)[C@@H](N/C(N)=N\[H])[C@@H]1O has an MIC of 1 µg/mL (resazurin; H37RV; 5 days).
